# Source: PubChem BioAssay
# An excerpt weighted towards active compounds, which were near 1.6% of everything screened.
# GSTO1 inh = blocks human GSTO1 in RBBP9 counter-screen; P78417; recombinant GSTO1, activity-based probe fluorescence polarization; inhibition, % at 5.96 µM; hit rate 1.1% among 300,000;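 active means inhibition above the campaign mean inhibition plus 3 SD, cut at about 35% in these data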
# PAD4 inh = inhibitors of human PAD4. hit rate 0.41% among 330,000. inhibition, % at 6.36 µM. recombinant PAD4, RCA probe fluorescence polarization. Q9UM07;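 active means percent inhibition above a cutoff equal to the mean of all tested compounds plus 3 SD, cut at about 15% in these data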
# CTSL1 counter = counter-screen for PFM18AAP inhibitors: inhibitors of F. hepatica cathepsin L1; recombinant F. hepatica cathepsin L1, Z-Leu-Arg-MCA fluorescence; inhibition, % at 5.96 µM; hit rate 0.49% among 300,000; AID 1906;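 active means inhibition above the mean of all tested compounds plus 3 SD, set per screening campaign, cut at about 17% in these data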
# UCH37 DUB inh = human UCH37 deubiquitinating enzyme inhibition; Q9Y5K5; hit rate 0.33% among 330,000; inhibition, % (concentration not given with the values); purified proteasome/UCH37, Ub-AMC cleavage fluorescence; AID 588478;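 active means mean inhibition over replicate wells above about 20%, limit read from the data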
# Target sequence (Q9Y5K5 whole entry, looked up): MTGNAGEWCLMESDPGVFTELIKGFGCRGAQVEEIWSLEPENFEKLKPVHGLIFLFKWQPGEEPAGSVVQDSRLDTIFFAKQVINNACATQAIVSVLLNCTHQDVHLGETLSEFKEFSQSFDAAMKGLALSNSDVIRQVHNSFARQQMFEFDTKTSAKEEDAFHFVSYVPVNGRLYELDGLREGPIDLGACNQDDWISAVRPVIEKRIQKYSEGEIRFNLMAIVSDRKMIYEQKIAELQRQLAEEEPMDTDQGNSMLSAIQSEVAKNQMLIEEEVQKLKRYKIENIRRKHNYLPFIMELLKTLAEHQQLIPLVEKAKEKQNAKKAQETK
#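 Material: Human UCH37 enzyme supplied as purified proteasome complex | Schedule: 30 min preincubation with enzyme, 25 min cleavage at room temperature | Detection: AMC fluorescence 355/460 nm | Measure: % inhibition of Ub-AMC cleavage fluorescence | Controls: Wells without proteasome as full block, compound-free enzyme plus substrate as uninhibited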
# TDP2 absorb = TDP2 (human) inhibition, absorbance primary screen; O95551; recombinant TDP2, T5PNP hydrolysis, p-nitrophenol absorbance 415 nm; inhibition, % at 12.8 µM; hit rate 0.34% among 370,000; AID 720702;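 active means inhibition above the mean of all tested compounds plus 3 SD, set per campaign, cut at about 25% in these data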
#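 Material: recombinant human TDP2; quantity: TDP2 enzyme at 120 nM final; medium: Tris-HCl pH 7.5 with MgCl2; compound: single concentration, 12.8 µM nominal, with 1% DMSO; incubation: 2 h enzyme incubation at 37 °C; signal: epi absorbance; measure: percent inhibition; benchmarks: high control without enzyme, low control DMSO plus TDP2; repeats: singlicate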
# HKDC1 inh = HKDC1 (human) hexokinase inhibition | recombinant HKDC1, G6PDH/diaphorase resazurin coupled fluorescence | Q2TB90 | hit rate 0.16% among 340,000 | inhibition, % at 20 µM | AID 493160;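 active means inhibition above about 35% when tested at 20 µM, limit read from the data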
#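 Test system: recombinant HKDC1 (HK5) hexokinase enzyme, produced in-house / Doses: 20 µM test compound, 1% DMSO / Timing: 90 min, room temperature / Detection: G6PDH/diaphorase-coupled fluorescence, 1 mM NADP, 100 µM resazurin, 525/613 nm / Control set: DMSO wells with and without enzyme mix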
# PAD4 confirm = PAD4 (human) inhibition, confirmed | shares compounds with PAD4 inh | hit rate 28% among 1,200 | recombinant PAD4, RCA probe fluorescence polarization | inhibition, % at 6.36 µM;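 active means mean inhibition across replicates above the hit cutoff set by the earlier primary screen, cut at about 15% in these data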;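 further: inhibitors block active-site labeling by the probe so polarization falls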
# Numbers stand for hits; – = inactive; · = no result shown.
SMILES,GSTO1 inh,PAD4 inh,CTSL1 counter,UCH37 DUB inh,TDP2 absorb,HKDC1 inh,PAD4 confirm
O=C(CN1c2cccc3cccc(c23)S1(=O)=O)Nc1ccc(S(=O)(=O)N2CCOCC2)cc1,–,17,–,–,–,–,32
COc1cc(C(C)=NNC(=S)NC(C)C)cc(OC)c1OC,·,·,·,–,·,·,·
Cc1cc(NC(=O)CCC(=O)N(c2ccccc2)C(C(=O)NC2CCCC2)c2ccccc2F)no1 (centres undefined),–,19,–,–,–,–,–
COc1ccc(C=NNc2nc(-c3ccc(C)cc3)c(NC(C)=O)s2)cc1,·,·,·,–,·,·,·
O=C(NC1CCCCC1)C(c1cccs1)N(CCCN1CCOCC1)C(=O)c1ccc(-c2ccccc2)[nH]1 (centres undefined),–,63,–,–,–,–,–
C=CCN1C=C2C(=O)C(C)(OC(=O)CCC(=O)OC)C(=O)C=C2C=C1C1CC1 (centres undefined),37,17,–,–,–,–,–
COCc1cc(C)nc(SCC(=O)Nc2ccc3c(c2)n(C)c(=O)n3C)c1C#N,–,197,–,–,–,–,–
CC(=O)Nc1ccc2ccccc2c1,–,–,–,–,·,–,·
S=C(N/N=C/c1ccc(Br)cc1)N1CCCCC1,–,–,–,·,–,–,·
CC(=NNC(=O)C1CCCC1)c1ccc(Cl)cc1,·,·,·,–,·,·,·
Cc1cc([N+](=O)[O-])nn1CC(=O)N/N=C/c1ccccc1Br,–,–,–,·,–,–,·
Cc1ccc(P(=O)(CSC(=N)N)c2ccc(C)cc2)cc1,–,24,–,–,–,–,18
C=CC1=C2C=C(C3CC3)N(CC3CC3)C=C2C(=O)C(C)(OC(=O)c2ccco2)C1=O (centres undefined),–,–,–,–,–,–,·
COCCNc1nnc(SCC(=O)c2ccc3c(c2)OCO3)s1,–,–,–,–,–,–,·
Cc1ccc(NC(=O)c2ccc3c(c2)OCCO3)nc1,–,16,–,–,–,–,–
Clc1cccc(-c2ccc(C=Nc3ccc(N4CCOCC4)cc3)o2)c1,–,18.6,–,–,–,–,–
CCN1C(=O)[C@@H]2C(C(=O)c3cnccn3)=NN[C@@H]2C1=O,–,19.6,–,–,–,–,–
Cc1nnc(NN=Cc2c[nH]c3ccccc23)[nH]c1=O,·,·,·,–,·,·,·
COc1ccc2c(c1)-c1c(ssc1=S)C(C)(C)N2C(=O)CSC1=NCCS1,–,–,–,–,–,–,·
CC(=O)OCn1ncc(N2CCOCC2)c(Br)c1=O,–,–,–,–,–,–,·
CCCCOC(=O)CSc1nnc(-c2ccc(Cl)cc2Cl)o1,–,–,–,–,–,–,·
COc1ccc(OC)c(N(C)S(=O)(=O)c2ccc3c(c2)N(C(C)=O)CCO3)c1,–,18.4,–,–,–,–,–
CC1=CC(C)(C)N2C(=O)C3(SCC(=O)N3c3ccc(F)cc3)c3cc(C)cc1c32 (centres undefined),–,–,–,–,–,–,·
CCOC(=O)c1cc(S(=O)(=O)Nc2ccc(OC)cc2OC)cn1C,–,31,–,–,–,–,–
CCOC(=O)CC(/C(C)=N\O)c1ccccc1 (centres undefined),–,21,–,·,–,–,–
SMILES,GSTO1 inh,PAD4 inh,CTSL1 counter,UCH37 DUB inh,TDP2 absorb,HKDC1 inh,PAD4 confirm
Nn1c(SCc2ccccc2)nc2c(cnn2-c2ccccc2)c1=O,–,18.4,–,–,–,–,–
Cc1ccc(-c2nc3sc(C#N)c(N)n3c(=O)c2C#N)cc1,36,62,–,–,–,–,–
CCn1c(=NC(=O)CSC(C)=O)sc2cc(F)ccc21,–,15.8,–,–,–,–,–
O=C(Nc1ccc(-c2nc3ccc(NC(=O)c4cccs4)cc3[nH]2)cc1)c1cccs1,–,–,–,–,–,–,·
CC(=O)Nc1ccccc1C(=O)C(=O)Nc1ccccc1,–,–,–,–,–,–,·
Cc1nn(C)c(C(=O)NN=Cc2cccnc2)c1Br,·,·,·,–,·,·,·
CN1C/C(=C/c2ccncc2)C(=O)/C(=C/c2ccncc2)C1,–,–,–,–,–,–,·
O=C(O)CSc1c2ccccc2cc2ccccc12,–,23,–,–,–,–,20
CCOc1cc(C=NNC(=O)C(C)Sc2ccccn2)ccc1O (centres undefined),·,·,·,–,·,·,·
CCc1ccc(CNc2ccc(N3CCN(C(C)=O)CC3)cc2)cc1,–,29,–,–,–,–,–
